Experimental data published in ChEMBL document CHEMBL3232936, “Synthesis, biological activity, distribution and membrane permeability of novel spiro-thiazines as potent neuroprotectors” (Eur J Med Chem, 2014).

Assays:
[1] = Apparent permeability of the compound across phospholipid vesicle-based barrier; format: physicochemical; conditions: not told
How it was run: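 Phospholipid vesicle-based barrier from egg phosphatidylcholine liposomes (6% w/v in phosphate buffer with 10% v/v ethanol), extruded onto 0.65 µm mixed cellulose ester filter inserts (0.33 cm²). Donor: compound in pH 7.4 phosphate buffer; acceptor: same buffer. Room temperature, no agitation, 12–24 h, inserts moved to fresh buffer. UV-absorbance read-out; Papp from steady-state flux under sink conditions; at least triplicate, mean ± SD.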

Brain [2] = test: Inhibition of glutamate-induced [45Ca2+] uptake in synaptosomes in rat brain cortex assessed as biological activity coefficients (K43/21) after 5 mins by scintillation counting relative to control; format: functional, subcellular; set-up: concentration or dose not given beside the values
How it was run: (§1)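 Synaptosomal P2 fraction from brain cortex of 8–11-day-old rats, suspended in buffer A (132 mM NaCl, 5 mM KCl, 5 mM HEPES, pH 7.4) and kept at 0 °C. Glutamate-stimulated 45Ca2+ uptake with test compound, 5 min at 37 °C. Stopped by GF/B filtration, three washes with cold buffer B (145 mM KCl, 10 mM Tris, 5 mM Trilon B), scintillation counting. Initial screen at 100 µM; concentration dependence followed when inhibition reached 50% or more. MK-801 positive control.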

Brain [3] = test: Inhibition of glutamate-induced [45Ca2+] uptake in synaptosomes in rat brain cortex after 5 mins by scintillation counting; format: functional, subcellular; how it was run: as §1
[4] = Partition coefficient, log D of the compound in n-octanol-buffer at pH 7.4 by isothermal saturation method; format: physicochemical
How it was run: (§2)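 Isothermal saturation method at 25 °C, partitioning between n-octanol or n-hexane and phosphate buffer pH 7.4 (KH2PO4, Na2HPO4, NaCl, NaN3). Compound concentrations measured spectrophotometrically against calibration curves; coefficient taken as the ratio of concentration in the organic phase to that in buffer.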

[5] = Partition coefficient, log D of the compound in hexane-buffer at pH 7.4 by isothermal saturation method; format: physicochemical; how it was run: as §2

| Compound | Papp [1] | Activity (Brain [2]) | IC50 (Brain [3]) | logD [4] | logD [5] |
| --- | --- | --- | --- | --- | --- |
| CCc1cccc(CC)c1NC1=NCCC2(CCCCC2)S1 | 21.6 ×10⁻⁶ cm/s | 3.5% | 7.9 µM | 1.88 | 1.28 |
| CC(=O)c1ccc(NC2=NCCC3(CCCCC3)S2)cc1 | 2.55 ×10⁻⁶ cm/s | 45.1% | 81.3 µM | 1.97 | 1.88 |
| CC(=O)c1cccc(NC2=NCCC3(CCCCC3)S2)c1 | 74.7 ×10⁻⁶ cm/s | 67.3% |  | 2.37 | 1.31 |
| Cc1ccc(NC2=NCCC3(CCCCC3)S2)cc1Cl | 23.9 ×10⁻⁶ cm/s | 45.9% | 89.1 µM | 2.44 | 0.91 |
| Cc1ccc(NC2=NCCC3(CCCCC3)S2)cc1 | 5.67 ×10⁻⁶ cm/s | 20.4% | 31.6 µM | 1.56 | 1.48 |
| CC(C)c1ccc(NC2=NCCC3(CCCCC3)S2)cc1 | 15.7 ×10⁻⁶ cm/s | 0% | 6.2 µM | 1.57 | 1.45 |
| Cc1cccc(C(C)C)c1NC1=NCCC2(CCCCC2)S1 | 9.04 ×10⁻⁶ cm/s | 5.4% | 20.9 µM | 2.36 | 1.5 |
| CNC1=NCCC2(CCCCC2)S1 | 2.7 ×10⁻⁶ cm/s | 134% |  | 0.88 | 0.91 |
| Cc1cc(C)c(NC2=NCCC3(CCCCC3)S2)c(C)c1 | 11.3 ×10⁻⁶ cm/s | 2.6% | 9.3 µM | 2.05 | 1.48 |
| O=C(NC1=NCCC2(CCCCC2)S1)c1ccccc1 | 3.18 ×10⁻⁶ cm/s | 78.1% |  | 1.55 | 1.51 |
| Fc1ccc(NC2=NCCC3(CCCCC3)S2)cc1Cl | 7.36 ×10⁻⁶ cm/s | 81.5% |  | 2.03 | 0.95 |
| Nc1ccc(NC2=NCCC3(CCCCC3)S2)cc1 | 2.04 ×10⁻⁶ cm/s | 115% |  | 1.88 | -0.52 |
| CCNC1=NCCC2(CCCCC2)S1 | 8.78 ×10⁻⁶ cm/s | 65.3% |  | 1.38 | 0.72 |
| NC1=NCCC2(CCCCC2)S1 | 7.33 ×10⁻⁶ cm/s | 91.4% |  | 1.57 | 1.22 |
| Clc1ccc(NC2=NCCC3(CCCCC3)S2)cc1 | 27.8 ×10⁻⁶ cm/s | 12.7% | 35.5 µM | 2.5 | 1.34 |
| c1ccc(NC2=NCCC3(CCCCC3)S2)cc1 | 1.81 ×10⁻⁶ cm/s | 33.2% | 63.1 µM | 1.02 | 1.69 |
| Clc1ccc(NC2=NCCC3(CCCCC3)S2)cc1Cl | 3.1 ×10⁻⁶ cm/s | 76.9% |  | 2.45 | 1.24 |
| COc1ccc(NC2=NCCC3(CCCCC3)S2)cc1 | 1.11 ×10⁻⁶ cm/s | 45.7% | 85.1 µM | 0.8 | 1.45 |
| CCc1ccc(NC2=NCCC3(CCCCC3)S2)cc1 | 41 ×10⁻⁶ cm/s | 0% | 11.7 µM | 2.31 | 1.75 |
| Oc1ccc(NC2=NCCC3(CCCCC3)S2)cc1 | 1.72 ×10⁻⁶ cm/s | 73.5% |  | 1.96 |  |
| Brc1ccc(NC2=NCCC3(CCCCC3)S2)cc1 | 90.3 ×10⁻⁶ cm/s | 56.5% |  | 2.53 | 1.36 |
| FC(F)(F)c1ccc(NC2=NCCC3(CCCCC3)S2)cc1 | 3.06 ×10⁻⁶ cm/s | 42.1% | 77.6 µM | 2.18 | 1.31 |
